pEC50, pIC50, pKi: −log10 of the molar value.
Columns and labels:
Rattus norvegicus [1] = assay: (§1) Tested for mGluR agonist activity by measuring the PCP induced hyperactivity in rats at 10 mg/kg; assay type: functional
Method in brief: (§2)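 Rats housed singly and acclimatized 60 min in activity-monitoring apparatus inside a sound-proof box. Oral dosing 180 min before PCP 5 mg/kg i.p.; locomotor counts recorded every 10 min for 120 min, n=6 per group. Total counts expressed as percent inhibition relative to vehicle (100%); ED50 derived; ANOVA plus Dunnett's test.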

Rattus norvegicus [2] = assay: (§3) Effective dose to evaluate PCP induced hyper activity in rats after oral administration; assay type: functional; method in brief: as §2
Rattus norvegicus [3] = assay: Tested for % inhibition of PCP induced head-weavings in rats at 1000 ug/kg; assay type: functional
Method in brief: (§4)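 Rats acclimatized individually at least 60 min. Compound given orally 60 min before PCP 7.5 mg/kg i.p. Head-weavings (slow side-to-side head movements) counted every 10 min for 30 min after PCP, n=6 per group. Percent inhibition versus vehicle total (100%); ED50 derived; ANOVA with Dunnett's test.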

Rattus norvegicus [4] = assay: (§5) Tested for % inhibition of PCP induced hyperactivity in rats at 30 mg/kg; assay type: functional; method in brief: as §2
Rattus norvegicus [5] = assay: (§6) Tested for % inhibition of PCP induced hyperactivity in rats at 10 mg/kg; assay type: functional; method in brief: as §2
[6] = molecular target: T1, Metabotropic glutamate receptor 3 (Rattus norvegicus, UniProt P31422); assay: Antagonist activity against Metabotropic glutamate receptor 3 expressed in CHO cells was evaluated in presence of 30 uM glutamic acid; assay type: functional, cell-based
T1 sequence (P31422 whole entry): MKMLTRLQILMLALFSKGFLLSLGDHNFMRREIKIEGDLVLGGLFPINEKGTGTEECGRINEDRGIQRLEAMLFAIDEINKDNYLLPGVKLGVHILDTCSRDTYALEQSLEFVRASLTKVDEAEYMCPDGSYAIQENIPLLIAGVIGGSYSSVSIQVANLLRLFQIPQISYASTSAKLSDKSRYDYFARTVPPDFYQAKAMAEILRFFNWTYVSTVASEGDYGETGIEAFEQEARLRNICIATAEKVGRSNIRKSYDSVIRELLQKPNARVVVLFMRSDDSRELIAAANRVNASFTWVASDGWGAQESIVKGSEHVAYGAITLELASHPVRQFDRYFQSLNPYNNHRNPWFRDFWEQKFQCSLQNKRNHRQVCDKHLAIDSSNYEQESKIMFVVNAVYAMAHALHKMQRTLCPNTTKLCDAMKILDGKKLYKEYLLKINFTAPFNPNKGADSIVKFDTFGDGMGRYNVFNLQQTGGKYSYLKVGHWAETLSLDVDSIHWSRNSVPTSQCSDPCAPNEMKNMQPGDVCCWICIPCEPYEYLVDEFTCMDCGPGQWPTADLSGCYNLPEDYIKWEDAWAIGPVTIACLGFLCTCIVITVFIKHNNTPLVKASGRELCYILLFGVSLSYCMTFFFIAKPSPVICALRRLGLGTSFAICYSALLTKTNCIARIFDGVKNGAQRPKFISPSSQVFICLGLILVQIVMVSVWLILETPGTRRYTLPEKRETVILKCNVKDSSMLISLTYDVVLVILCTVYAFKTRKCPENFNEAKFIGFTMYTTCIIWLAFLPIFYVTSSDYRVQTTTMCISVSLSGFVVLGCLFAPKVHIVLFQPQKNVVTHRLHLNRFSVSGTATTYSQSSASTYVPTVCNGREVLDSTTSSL
Method in brief: (§7)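 mGluR2- or mGluR3-expressing CHO cells grown 2 days, then held 4-5 h in medium without glutamine. Cells were preincubated 20 min at 37 °C in PBS with 1 mM IBMX, then exposed for 15 min at 37 °C to 10 µM forskolin plus test agent with 30 µM glutamic acid present. Reaction stopped with ice-cold ethanol; cAMP measured by enzyme immunoassay.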

Rattus norvegicus [7] = assay: Tested for % inhibition of PCP induced head-weavings in rats at 100 ug/kg; assay type: functional; method in brief: as §4
Rattus norvegicus [8] = assay: Tested for mGluR agonist activity by measuring the PCP induced head-weavings in rats at 100 ug/kg; assay type: functional; method in brief: as §4
Rattus norvegicus [9] = assay: Tested for mGluR agonist activity by measuring the PCP induced hyperactivity in rats at 3 mg/kg; assay type: functional; method in brief: as §2
Rattus norvegicus [10] = assay: Tested for % inhibition of PCP induced hyperactivity in rats at 3 mg/kg; assay type: functional; method in brief: as §2
Rattus norvegicus [11] = assay: (§8) Tested for mGluR agonist activity by measuring the PCP induced hyperactivity in rats at 30 mg/kg; assay type: functional; method in brief: as §2
Rattus norvegicus [12] = assay: Tested for mGluR agonist activity by measuring the PCP induced head-weavings in rats at 300 ug/kg; assay type: functional; method in brief: as §4
Rattus norvegicus [13] = assay: Tested for % inhibition of PCP induced head-weavings in rats at 300 ug/kg; assay type: functional; method in brief: as §4
[14] = molecular target: T1, Metabotropic glutamate receptor 3; assay: Agonist potency against cloned Metabotropic glutamate receptor 3; assay type: functional
Rattus norvegicus [15] = assay: Tested for mGluR agonist activity by measuring the PCP induced head-weavings in rats at 1000 ug/kg; assay type: functional; method in brief: as §4
[16] = molecular target: T1, Metabotropic glutamate receptor 3; assay: Tested for binding affinity against Metabotropic glutamate receptor 3 in CHO cells using [3H]-7 as radioligand; assay type: cell-based
Rattus norvegicus [17] = assay: as §5; assay type: functional; remark: listed apart in the source
Rattus norvegicus [18] = assay: Effective dose to evaluate PCP induced head-weaving behavior in rats after oral administration; assay type: functional
Rattus norvegicus [19] = assay: Tested for mGluR agonist activity by measuring the head-weaving behavior in rats at 1000 ug/kg
Rattus norvegicus [20] = assay: as §6; assay type: functional; remark: listed apart in the source
Rattus norvegicus [21] = assay: Tested for % inhibition of PCP induced hyperactivity in rats at 100 mg/kg
Rattus norvegicus [22] = assay: as §1; assay type: functional; remark: listed apart in the source
Rattus norvegicus [23] = assay: Tested for mGluR agonist activity by measuring the PCP induced hyperactivity in rats at 100 mg/kg; assay type: functional
Rattus norvegicus [24] = assay: Tested for % inhibition of PCP induced head-weavings in rats at 10000 ug/kg
Rattus norvegicus [25] = assay: as §3; assay type: functional; remark: listed apart in the source
Rattus norvegicus [26] = assay: as §8; assay type: functional; remark: listed apart in the source
Rattus norvegicus [27] = assay: Tested for mGluR agonist activity by measuring the PCP induced hyperactivity in rats at […]; assay type: functional
[28] = molecular target: T2, Metabotropic glutamate receptor 2 (Rattus norvegicus, UniProt P31421); assay: Antagonist activity against Metabotropic glutamate receptor 2 expressed in CHO cells was evaluated in presence of 30 uM glutamic acid; assay type: functional, cell-based; settings: read-out: EC50 (the source's name)
T2 sequence (P31421 whole entry): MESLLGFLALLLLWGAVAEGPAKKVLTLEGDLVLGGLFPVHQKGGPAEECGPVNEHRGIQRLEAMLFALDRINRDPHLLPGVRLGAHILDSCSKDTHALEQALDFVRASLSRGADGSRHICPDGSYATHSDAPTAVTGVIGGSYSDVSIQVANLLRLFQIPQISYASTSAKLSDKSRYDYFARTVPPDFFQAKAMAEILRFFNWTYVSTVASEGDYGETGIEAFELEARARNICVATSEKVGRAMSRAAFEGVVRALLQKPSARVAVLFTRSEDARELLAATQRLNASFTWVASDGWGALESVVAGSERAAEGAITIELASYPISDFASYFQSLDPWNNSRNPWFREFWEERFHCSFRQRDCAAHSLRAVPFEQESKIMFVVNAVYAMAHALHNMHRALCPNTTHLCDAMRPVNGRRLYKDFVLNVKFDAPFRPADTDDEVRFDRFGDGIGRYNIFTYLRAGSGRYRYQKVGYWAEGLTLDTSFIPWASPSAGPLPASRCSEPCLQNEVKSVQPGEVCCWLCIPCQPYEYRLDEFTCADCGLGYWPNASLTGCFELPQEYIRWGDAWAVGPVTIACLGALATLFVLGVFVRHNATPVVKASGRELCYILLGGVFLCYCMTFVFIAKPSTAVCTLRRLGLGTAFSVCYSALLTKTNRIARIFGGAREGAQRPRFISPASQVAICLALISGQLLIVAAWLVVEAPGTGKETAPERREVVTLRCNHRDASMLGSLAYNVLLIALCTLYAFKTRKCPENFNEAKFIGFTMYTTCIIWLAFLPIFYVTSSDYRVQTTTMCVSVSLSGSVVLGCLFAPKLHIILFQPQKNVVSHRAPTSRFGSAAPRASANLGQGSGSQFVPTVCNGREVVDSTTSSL

[29] = molecular target: T2, Metabotropic glutamate receptor 2; assay: Agonist activity against Metabotropic glutamate receptor 2 expressed in CHO cells was evaluated by measuring forskolin-induced cyclic AMP formation; assay type: functional, cell-based
[30] = molecular target: T2, Metabotropic glutamate receptor 2; assay: Antagonist activity against Metabotropic glutamate receptor 2 expressed in CHO cells was evaluated by measuring forskolin-induced cyclic AMP formation; assay type: functional, cell-based; method in brief: as §7
[31] = molecular target: T2, Metabotropic glutamate receptor 2; assay: Tested for binding affinity against Metabotropic glutamate receptor 2 in CHO cells using [3H]-7 as radioligand; assay type: cell-based
Rattus norvegicus [32] = assay: Tested for mGluR agonist activity by measuring the PCP induced head weaving behavior in rats at 0.03 ug/kg; assay type: functional; method in brief: as §4
Rattus norvegicus [33] = assay: Tested for % inhibition of PCP induced hyperactivity in rats at 0.1 mg/kg; assay type: functional; method in brief: as §2
Rattus norvegicus [34] = assay: Tested for mGluR agonist activity by measuring the PCP induced hyperactivity in rats at 1 mg/kg; assay type: functional; method in brief: as §2
Rattus norvegicus [35] = assay: Tested for % inhibition of PCP induced head-weavings in rats at 0.1 ug/kg; assay type: functional; method in brief: as §4
Rattus norvegicus [36] = assay: Tested for mGluR agonist activity by measuring the PCP induced hyperactivity in rats at 0.1 mg/kg; assay type: functional; method in brief: as §2
Rattus norvegicus [37] = assay: Tested for mGluR agonist activity by measuring the PCP induced hyperactivity in rats at 0.3 mg/kg; assay type: functional; method in brief: as §2
Rattus norvegicus [38] = assay: Tested for mGluR agonist activity by measuring the PCP induced head weaving behavior in rats at 0.1 ug/kg; assay type: functional; method in brief: as §4
Rattus norvegicus [39] = assay: Tested for % inhibition of PCP induced head-weavings in rats at 0.3 ug/kg; assay type: functional; method in brief: as §4
Rattus norvegicus [40] = assay: Tested for % inhibition of PCP induced hyperactivity in rats at 1 mg/kg; assay type: functional; method in brief: as §2
Rattus norvegicus [41] = assay: Tested for % inhibition of PCP induced head-weavings in rats at 0.03 ug/kg; assay type: functional; method in brief: as §4
Rattus norvegicus [42] = assay: Tested for % inhibition of PCP induced hyperactivity in rats at 0.3 mg/kg; assay type: functional; method in brief: as §2
Rattus norvegicus [43] = assay: Tested for mGluR agonist activity by measuring the PCP induced head weaving behavior in rats at 0.3 ug/kg; assay type: functional; method in brief: as §4

SMILES: N[C@]1(C(=O)O)[C@H]2[C@@H](C[C@@H]1F)[C@@H]2C(=O)O
- Total counts (Rattus norvegicus [1]): 11300
- ED50 (Rattus norvegicus [2]): 5.1 mg/kg
- inhibition in vivo at 1 mg/kg (Rattus norvegicus [3]): 81%
- inhibition in vivo at 30 mg/kg (Rattus norvegicus [4]): 97%
- inhibition in vivo at 10 mg/kg (Rattus norvegicus [5]): 79%
- pEC50 [6]: < 4.00
- inhibition in vivo at 0.1 mg/kg (Rattus norvegicus [7]): 35%
- Total counts (Rattus norvegicus [8]): 25.5
- Total counts (Rattus norvegicus [9]): 40600
- inhibition in vivo at 3 mg/kg (Rattus norvegicus [10]): 26%
- Total counts (Rattus norvegicus [11]): 1850
- Total counts (Rattus norvegicus [12]): 21
- inhibition in vivo at 0.3 mg/kg (Rattus norvegicus [13]): 47%
- pEC50 [14]: 7.34
- Total counts (Rattus norvegicus [15]): 7.5
- pKi [16]: 7.18

SMILES: N[C@@]1(C(=O)O)CC[C@H]2[C@H](C(=O)O)[C@H]21
- inhibition in vivo at 30 mg/kg (Rattus norvegicus [17]): 32%
- ED50 (Rattus norvegicus [18]): 3 mg/kg
- Number of head-weavings (Rattus norvegicus [19]): 33
- inhibition in vivo at 10 mg/kg (Rattus norvegicus [20]): 37%
- inhibition in vivo at 100 mg/kg (Rattus norvegicus [21]): 44%
- Total counts (Rattus norvegicus [22]): 40600
- Total counts (Rattus norvegicus [23]): 36000
- Inhibition % (Rattus norvegicus [24]): 83%
- ED50 (Rattus norvegicus [25]): > 100 mg/kg
- Total counts (Rattus norvegicus [26]): 43800
- pEC50 [14]: 7.20
- Total counts (Rattus norvegicus [27]): 6.5
- pKi [16]: 7.27

SMILES: N[C@@]1(C(=O)O)CC(O)[C@@H]2[C@H]1[C@@]2(F)C(=O)O (mixture of isomers)
- pIC50 [28]: < 4.00
- pEC50 [29]: 7.68

SMILES: N[C@@]1(C(=O)O)CC(=O)[C@@H]2[C@H]1[C@@]2(F)C(=O)O (racemic)
- pEC50 [29]: 8.90

SMILES: N[C@]1(C(=O)O)[C@H]2[C@@H](CC1(F)F)[C@@H]2C(=O)O (racemic)
- pIC50 [28]: 4.44
- pEC50 [29]: < 4.00

SMILES: N[C@@]1(C(=O)O)CC[C@@H]2[C@H]1[C@@]2(F)C(=O)O (racemic)
- pEC50 [29]: 7.47

SMILES: C[C@]1(C(=O)O)[C@@H]2CC[C@@](N)(C(=O)O)[C@@H]21 (racemic)
- pEC50 [30]: < 4.00
- pEC50 [29]: < 4.00

SMILES: N[C@@]1(C(=O)O)CC[C@@H]2[C@H]1[C@@]2(F)C(=O)O (stereo in doubt; (+)11)
- pEC50 [29]: 5.95

SMILES: N[C@@]1(C(=O)O)CC(=O)[C@@H]2[C@H]1[C@@]2(F)C(=O)O (stereo in doubt; (+)-14)
- pKi [31]: 8.48
- Total counts (Rattus norvegicus [32]): 27.1
- ED50 (Rattus norvegicus [2]): 0.3 mg/kg
- inhibition in vivo at 0.1 mg/kg (Rattus norvegicus [33]): 36%
- Total counts (Rattus norvegicus [34]): 26100
- inhibition in vivo at 0.0001 mg/kg (Rattus norvegicus [35]): 52%
- pEC50 [6]: < 4.00
- Total counts (Rattus norvegicus [36]): 38500
- Total counts (Rattus norvegicus [9]): 7760
- inhibition in vivo at 3 mg/kg (Rattus norvegicus [10]): 87%
- Total counts (Rattus norvegicus [37]): 27700
- pIC50 [28]: < 4.00
- Total counts (Rattus norvegicus [38]): 16.2
- inhibition in vivo at 0.0003 mg/kg (Rattus norvegicus [39]): 86%
- inhibition in vivo at 1 mg/kg (Rattus norvegicus [40]): 56%
- inhibition in vivo at 3e-05 mg/kg (Rattus norvegicus [41]): 21%
- pEC50 [29]: 9.24
- pEC50 [14]: 8.68
- inhibition in vivo at 0.3 mg/kg (Rattus norvegicus [42]): 54%
- pKi [16]: 8.44
- Total counts (Rattus norvegicus [43]): 4.88

SMILES: N[C@@]1(C(=O)O)CC[C@@H]2[C@H]1[C@@]2(F)C(=O)O (stereo in doubt; (-)-11)
- pKi [31]: 7.65
- pEC50 [6]: < 4.00
- pIC50 [28]: < 4.00
- pEC50 [29]: 7.78
- pEC50 [14]: 7.09
- pKi [16]: 7.38

SMILES: N[C@@]1(C(=O)O)CC(=O)[C@@H]2[C@H]1[C@@]2(F)C(=O)O (stereo in doubt; (-)-14)
- pEC50 [29]: 7.02

From ChEMBL document CHEMBL1133557, “Synthesis, SARs, and pharmacological characterization of 2-amino-3 or 6-fluorobicyclo[3.1.0]hexane-2,6-dicarboxylic acid derivatives as potent, selective, and orally active group II metabotropic glutamate receptor agonists” (J Med Chem, 2000)
